IDH1 mut inh: inhibitors of human IDH1 R132H; inhibition, % at 10 µM; 70,000 tested, 0.18% active; AID 624101; IDH1 R132H reductase, diaphorase/resazurin fluorescence, 60 min; O75874; in the data active = inhibition above about 34%;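 note: 0% = DMSO and 100% = no enzyme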
Target sequence (O75874 whole entry R132H): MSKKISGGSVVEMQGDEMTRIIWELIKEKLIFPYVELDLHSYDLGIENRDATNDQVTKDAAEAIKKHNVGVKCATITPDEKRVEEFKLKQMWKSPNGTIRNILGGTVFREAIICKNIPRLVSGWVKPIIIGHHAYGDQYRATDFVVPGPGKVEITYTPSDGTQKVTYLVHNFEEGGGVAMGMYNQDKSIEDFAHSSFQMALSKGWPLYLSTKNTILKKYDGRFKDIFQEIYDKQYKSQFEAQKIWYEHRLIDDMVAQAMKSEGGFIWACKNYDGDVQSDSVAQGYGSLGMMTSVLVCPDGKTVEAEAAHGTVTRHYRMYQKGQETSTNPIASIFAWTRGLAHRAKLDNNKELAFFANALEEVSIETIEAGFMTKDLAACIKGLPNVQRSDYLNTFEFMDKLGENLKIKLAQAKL
Tcruzi prolif: T. cruzi proliferation inhibition; T. cruzi beta-gal in NIH3T3, GalScreen luminescence, 90 h; inhibition, % at 8.34 µM; 77,000 tested, 5.9% active;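 active = mean inhibition above about 93%, with at least 55% of replicates each passing it, limit read from the data, passing the limit was not always enough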
Pf Dd2 inh: inhibitors of Plasmodium falciparum Dd2 growth; activity change, % at 10 µM; 94,000 tested, 2.3% active; AID 1159554; P. falciparum Dd2 growth, SYBR Green, 72 h; stronger effect = lower value; in the data active = activity change below about -80%
GASC1 inh: inhibitors of human demethylase GASC-1 KDM4C | Q9H3R0 | GST-KDM4C 2-372, H3K9me3 peptide, LANCE TR-FRET | inhibition, % at 12.5 µM | 96,000 tested, 0.15% active;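 active = mean replicate inhibition above about 25%, with at least 55% of replicates also reaching it, limit read from the data, passing the limit was not always enough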
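reagent = H3K9me3 peptide substrate, Fe(II), 2-oxoglutarate | system = GST-tagged GASC-1 (JMJD2C) catalytic fragment, aa 2-372 | amount = enzyme final amount 10 nM | read-out = Fall in 671/618 emission ratio as inhibition | medium = HEPES buffer, pH 7.5, plus ascorbate | schedule = 30 min reaction, 60 min detection, RT | measured by = LANCE TR-FRET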
An asterisk follows results filed as active; · = no result shown. Rows were chosen to be rich in hits. Some 5.8% of all compounds tested hit in one or more screens of this group.

SMILES | IDH1 mut inh | Tcruzi prolif | Pf Dd2 inh | GASC1 inh
C[C@@H]1CN([C@H](C)CO)C(=O)c2cc(NC(=O)Nc3ccccc3)ccc2O[C@@H]1CN(C)Cc1ccc(C(=O)Nc2ccccc2N)cc1 | · | 36 | -85* | -2
CS(=O)(=O)N(CC(=O)Nc1ccccc1-c1ccccc1)c1ccccc1Cl | 0 | · | · | ·
COc1cccc(C#Cc2ccc3c(c2)[C@@H]2[C@@H](CCN2S(=O)(=O)c2ccccc2)[C@H](CO)N3)c1 | · | · | -56 | -4
C[C@@H]1CCCCO[C@@H](CN(C)S(=O)(=O)c2cccs2)[C@@H](C)CN([C@@H](C)CO)C(=O)c2cc(NC(=O)Nc3ccc(C(F)(F)F)cc3)ccc2O1 | 1 | 84 | -87* | 0
COc1ccc(-c2cc3ccccc3oc2=O)cc1NC(=O)COc1ccc(Cl)cc1C | 2 | · | · | ·
C[C@H](O)C#Cc1ccc([C@@H]2[C@@H](CO)N3CCCCN(S(=O)(=O)Cc4ccccc4)C[C@@H]23)cc1 | · | 54 | -40 | 1
C[C@@H]1CN([C@@H](C)CO)C(=O)c2cccc(NC(=O)Nc3ccccc3)c2O[C@@H]1CN(C)C(=O)Nc1ccccc1 | · | 59 | -91* | 0
COc1ccc(S(=O)(=O)N(C)C[C@@H]2Oc3cc(C#CC4CCCCC4)ccc3S(=O)(=O)N([C@H](C)CO)C[C@H]2C)cc1 | · | 39 | -86* | -1
CC(C)[C@@H]1CC[C@@]2(C)CCC[C@@](C)(O)[C@@H]2[C@H]1OC(=O)/C=C/c1ccccc1 | 0 | · | · | ·
O=C(C1CCC1)N1CCCCN2[C@@H](CO)[C@@H](c3ccc(C#CC4CCCC4)cc3)[C@@H]2C1 | · | 86 | -56 | ·
C/C1=C/CC/C(CO)=C\[C@H]2OC(=O)C(CN3CCCC3C(=O)O)[C@@H]2[C@@H](OC(=O)C(C)CO)C1 (stereo partly specified) | 1 | · | · | ·
COc1ccc(NC(=O)CSc2nc3c(cc2C#N)C(=O)CCC3)cc1 | 0 | · | · | ·
N#C[C@H]1[C@H](c2ccc(-c3cccc(F)c3)cc2)[C@H](CO)N1C(=O)c1cccnc1 | · | 91 | -91* | -3
CCCNC(=O)Nc1ccc2c(c1)OC[C@@H](C)N(C(=O)C1CCC1)C[C@@H](C)[C@@H](OC)CN(C)C2=O | 85* | 23 | · | 62*
COc1ccc(S(=O)(=O)Nc2ccc3c(c2)C(=O)N([C@@H](C)CO)C[C@H](C)[C@H](CN(C)C(=O)Nc2ccc(C(F)(F)F)cc2)OCCCC[C@@H](C)O3)cc1 | · | 60 | -84* | 2
C[C@@H]1CN([C@H](C)CO)C(=O)c2cc(NC(=O)Nc3cccc4ccccc34)ccc2O[C@@H](C)CCCCO[C@@H]1CN(C)Cc1ccccc1 | 2 | · | -66 | -2
O=C(Nc1ccccc1F)N1CCCCN2[C@@H](CO)[C@@H](c3ccc(C#Cc4ccccc4)cc3)[C@@H]2C1 | · | -41 | -89* | -2
C[C@@H]1CCCCO[C@H](CN(C)C(=O)Nc2ccccc2)[C@@H](C)CN([C@H](C)CO)C(=O)c2cc(NC(=O)Nc3ccc(C(F)(F)F)cc3)ccc2O1 | · | · | -24 | -1
CCc1ccc(NC(=O)Cn2cnc3ccccc3c2=O)cc1 | 0 | · | · | ·
CCCC#Cc1ccc2c(c1)O[C@H](CN(C)CC1CC1)[C@H](C)CN([C@H](C)CO)S2(=O)=O | -1 | -12 | -48 | 1
COc1ccc2cc(Br)ccc2c1CC(=O)Nc1cccnc1 | 1 | · | · | ·
CCS(=O)(=O)N1CC2(C1)CN(S(=O)(=O)c1cccc(OC)c1)[C@@H](CO)c1[nH]c3cc(OC)ccc3c12 | · | · | -84* | -1
COc1ccc2c3c(n(C)c2c1)[C@H](CO)NCC31CN(Cc2ccc(-c3ccccn3)cc2)C1 | · | · | -88* | -1
COc1ccc(NC(=O)CSc2cc(C)c3cccc(C)c3n2)cc1 | -1 | · | · | ·
CCc1ccc(NC(=O)Cn2c(-c3nonc3N)nc3ccccc32)cc1 | 0 | · | · | ·
SMILES | IDH1 mut inh | Tcruzi prolif | Pf Dd2 inh | GASC1 inh
C[C@@H]1CCCCO[C@@H](CN(C)C(=O)Nc2ccc(F)cc2)[C@@H](C)CN([C@@H](C)CO)C(=O)c2cc(NC(=O)Nc3ccc(C(F)(F)F)cc3)ccc2O1 | 1 | · | -88* | 0
C[C@@H]1CN([C@H](C)CO)C(=O)c2cc(C#Cc3ccc(F)cc3)cnc2O[C@H]1CN(C)C(=O)Nc1ccc(F)cc1 | 0 | 8 | -23 | -2
O=C(NCc1n[nH]c(=O)c2ccccc12)c1cc2ccccc2oc1=O | 0 | · | · | ·
Cc1nnc(NCc2ccco2)[nH]c1=O | 0 | · | · | ·
CC(C)(O)C#Cc1cccc(-c2nc(C(=O)N[C@@H]3CCN(Cc4ccccc4)C3)cc3c2[C@H](CCO)N(S(=O)C(C)(C)C)C3)c1 (stereo partly specified) | · | · | -82* | -4
COc1ccccc1NC(=O)COc1ccc(C(=O)O)cc1OC | 0 | · | · | ·
CN(C)CCCNc1c([N+](=O)[O-])c(=O)n(C)c2ccccc12 | 1 | · | · | ·
COc1ccc(NC(=O)Nc2ccc3c(c2)C(=O)N([C@@H](C)CO)C[C@@H](C)[C@@H](CN(C)Cc2ccc(C(F)(F)F)cc2)OCCCC[C@@H](C)O3)cc1 | 0 | 78 | -83* | 0
C[C@@H]1CN([C@H](C)CO)C(=O)c2cccc(NC(=O)CCCCCC(=O)Nc3ccccc3N)c2O[C@H]1CN(C)Cc1ccccc1 | -1 | · | -88* | -4
COc1ccc(NC(=O)Nc2ccc3c(c2)C(=O)N([C@H](C)CO)C[C@@H](C)[C@H](CN(C)S(=O)(=O)c2ccc(F)cc2)OCCCC[C@@H](C)O3)cc1 | 5 | 118 | -82* | -2
COc1ccc(NC(=O)Nc2cccc3c2O[C@H](CN(C)Cc2ccc(C(=O)Nc4ccccc4N)cc2)[C@@H](C)CN([C@@H](C)CO)C3=O)cc1 | · | 105 | -88* | 0
C[C@@H]1CN([C@H](C)CO)C(=O)c2c(c3ccccc3n2C)-c2ccccc2CO[C@@H]1CN(C)C(=O)c1cc(Cl)cc(Cl)c1 | · | · | -92* | -2
C/C=C/c1ccccc1[C@H]1[C@@H](C#N)N(C(=O)NC2CCCC2)[C@H]1CO | · | · | -82* | 0
CN(C)CC(=O)N[C@H]1CC[C@H](CCn2cc(CN(C)C)nn2)O[C@H]1CO | 101* | 60 | 1 | 92*
CCn1c(SCC(=O)Nc2cccc(F)c2)nnc1-c1ccc(Cl)cc1Cl | 0 | · | · | ·

Screens (PubChem)
